Calls of active or inactive are those of the source. No cut-off for these calls is given here.
What was measured:
[1] = Inhibition of SARS-CoV-2 3CL protease expressed in Escherichia coli BL21 DE3 using 2-aminobenzoyl-SVTLQSG-Tyr(NO2)-R as substrate preincubated with substrate for 15 mins followed by compound addition and measured after 1 hr by FRET assay; design: species or system Severe acute respiratory syndrome coronavirus 2
Murine hepatitis virus [2] = experiment: Antiviral activity against MHV-A59 infected in […] cells assessed as reduction in viral gene expression at 100 uM treated 2 hrs post viral infection and measured after 6 hrs by RT-PCR analysis; type: functional, organism-based
Murine hepatitis virus [3] = experiment: Antiviral activity against MHV-A59 infected in LR7 cells assessed as reduction in N protein production at 4 nM treated 2 hrs post viral infection and measured after 6 hrs by Western blot analysis; type: functional; design: scale not given: the % may be the effect or the level left
How it was run: (§1)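 LR7 cells (1×10^5/well) infected with MHV A59 at MOI 1 for 1 h, washed, then held in DMEM with 2% FBS. Compound (4 nM–40 µM, tenfold steps) was added at 2 h p.i. and cells were harvested at 8 h p.i. Western blot probed for MHV N protein, normalized to GAPDH and expressed relative to the 0.1% DMSO control. Mock and 400 nM bafilomycin A1 served as controls. ≥3 independent experiments.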

Murine hepatitis virus [4] = experiment: Antiviral activity against MHV-A59 infected in LR7 cells assessed as reduction in N protein production measured after 6 hrs by Western blot analysis relative to control; type: functional, organism-based; conditions: dose 0.004-40 µM; how it was run: as §1
[5] = Cytotoxicity against African green monkey Vero E6 cells assessed as maximum non-toxic concentration after 6 hrs by MTT assay; type: cell-based; conditions: chlorocebus aethiops
How it was run: (§2)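 Vero E6 or LR7 cells seeded at 1×10^4/well were grown 24 h in DMEM with 10% FBS at 37 °C and 5% CO2. Serial drug dilutions (0–500 µM) were added for 6 h (legend) or 8 h (methods). Viability was normalized to the 0.1% DMSO control.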

Murine hepatitis virus [6] = experiment: Antiviral activity against MHV-A59 infected in Vero E6 cells assessed as reduction in viral gene expression at 10 uM treated 2 hrs post viral infection and measured after 6 hrs by RT-PCR analysis; type: functional; design: scale not given: the % may be the effect or the level left
[7] = Cmax in human; type: ADME
Murine hepatitis virus [8] = experiment: Antiviral activity against MHV-A59 infected in LR7 cells assessed as reduction in number of infected cells at 40 nM treated 2 hrs post viral infection and measured after 6 hrs by immunofluorescence analysis; type: functional; design: scale not given: the % may be the effect or the level left
How it was run: (§3)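 MHV A59 infection of LR7 cells on coverslips at MOI 1. Compound (4 nM–40 µM, tenfold dilutions) was added 2 h p.i. and cells were fixed at 8 h p.i. with 4% paraformaldehyde. Cells were permeabilized with 0.2% Triton X-100 and stained with anti-nsp2/nsp3 antiserum, an Alexa-488 secondary and DAPI. nsp2/nsp3-positive cells were counted by confocal microscopy relative to the DMSO control. ≥3 independent experiments.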

Murine hepatitis virus [9] = experiment: Antiviral activity against MHV-A59 infected in LR7 cells assessed as reduction in number of infected cells at 40 uM treated 2 hrs after post viral infection and measured after 6 hrs by DAPI staining based immunofluorescence analysis relative to control; type: functional; design: scale not given: the % may be the effect or the level left; how it was run: as §3
[10] = Cytotoxicity against mouse LR7 cells assessed as maximum non-toxic concentration after 6 hrs by MTT assay; type: cell-based; how it was run: as §2
Murine hepatitis virus [11] = experiment: Antiviral activity against MHV-A59 infected in LR7 cells assessed as reduction in N protein production at 40 uM treated 2 hrs after post viral infection and measured after 6 hrs by Western blot analysis relative to control; type: functional; design: scale not given: the % may be the effect or the level left; how it was run: as §1
Murine hepatitis virus [12] = experiment: Antiviral activity against MHV-A59 infected in LR7 cells assessed as reduction in number of infected cells at 400 nM treated 2 hrs after post viral infection and measured after 6 hrs by DAPI staining based immunofluorescence analysis; type: functional, organism-based; how it was run: as §3
Murine hepatitis virus [13] = experiment: Antiviral activity against MHV-A59 infected in LR7 cells assessed as reduction in N protein production at 400 nM treated 2 hrs after post viral infection and measured after 6 hrs by Western blot analysis; type: functional, organism-based; how it was run: as §1
[14] = tested on: Severe acute respiratory syndrome coronavirus 2; experiment: Inhibition of SARS-CoV-2 3CL protease expressed in Escherichia coli BL21 DE3 at 200 uM using 2-aminobenzoyl-SVTLQSG-Tyr(NO2)-R as substrate preincubated with substrate for 15 mins followed by compound addition and measured after 1 hr by FRET assay relative to control

## CC(C)(C)NC(=O)N[C@H](C(=O)N1C[C@H]2[C@@H]([C@H]1C(=O)NC(CC1CCC1)C(=O)C(N)=O)C2(C)C)C(C)(C)C (some centres undefined) [BOCEPREVIR]
[1]
  IC50: 1.59 µM
Murine hepatitis virus [2]
  Activity: Active
Murine hepatitis virus [3]
  Activity: 40%
Murine hepatitis virus [4]
  Activity: Dose-dependent effect
[5]
  MNTC at 6 h: 72.5 µM
Murine hepatitis virus [6]
  Activity: 50%
[7]
  Cmax: 1720 ng/mL
Murine hepatitis virus [8]
  Activity: 25%
Murine hepatitis virus [9]
  Activity: 75%
[10]
  MNTC at 6 h: 72.5 µM
Murine hepatitis virus [11]
  Activity: 90%

## CO/C1=C\C(C)=C\[C@@H](C)[C@@H](O)[C@@H](C)C/C(C)=C/C=C/[C@H](OC)[C@@H]([C@@H](C)[C@@H](O)[C@H](C)[C@@]2(O)C[C@@H](O)[C@H](C)[C@@H](C(C)C)O2)OC1=O
Murine hepatitis virus [12]
  Activity: Active
Murine hepatitis virus [13]
  Activity: Active

## CCC[C@H](NC(=O)[C@@H]1[C@H]2CCC[C@H]2CN1C(=O)[C@@H](NC(=O)[C@@H](NC(=O)c1cnccn1)C1CCCCC1)C(C)(C)C)C(=O)C(=O)NC1CC1 [TELAPREVIR]
[1]
  IC50: 55.7 µM
[5]
  MNTC at 6 h: 72.5 µM
Murine hepatitis virus [9]
  Activity: inactive
[10]
  MNTC at 6 h: 72.5 µM
[14]
  inhibition: 100%
Murine hepatitis virus [11]
  Activity: inactive

— ChEMBL document CHEMBL4732021, “Repurposing the HCV NS3-4A protease drug boceprevir as COVID-19 therapeutics” (RSC Med Chem, 2021)
